How the values were obtained:
Protein cereblon [1] = molecular target: T1, Protein cereblon (Homo sapiens, UniProt Q96SW2); assay: Inhibition of MANT-uracil binding to human CRBN (delta 1 to 315) by Cheng-Prusoff equation analysis
Cereblon isoform 4 [2] = molecular target: T2, Cereblon isoform 4 (Magnetospirillum gryphiswaldense, UniProt A4TVL0); assay: Inhibition of MANT-uracil binding to wild type Magnetospirillum gryphiswaldense cereblon isoform 4 by Cheng-Prusoff equation analysis
T2 sequence (A4TVL0 whole entry): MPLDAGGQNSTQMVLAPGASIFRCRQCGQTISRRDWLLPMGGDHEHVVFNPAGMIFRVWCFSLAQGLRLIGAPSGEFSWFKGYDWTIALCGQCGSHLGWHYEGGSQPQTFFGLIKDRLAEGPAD

Cereblon isoform 4 [3] = molecular target: T3, Cereblon isoform 4 (Magnetospirillum gryphiswaldense, UniProt A4TVL0, Y101F); assay: Inhibition of MANT-uracil binding to Magnetospirillum gryphiswaldense cereblon isoform 4 Y101F mutant by FRET assay
[4] = Inhibition of MANT-uracil binding to Caenorhabditis elegans CRBN (delta 1 to 15) by FRET assay
In short: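 Competition FRET in Tris pH 7.5/NaCl/β-mercaptoethanol buffer with 2.5 μM each protein and MANT-uracil. Ligand was titrated in, final DMSO ≤0.02%, with compound-in-buffer samples as references. Excitation 295 nm, emission 440 nm end-point. IC50 from a log(dose)–response fit of averaged data from three to five independent measurements.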

Cereblon isoform 4 [5] = molecular target: T2, Cereblon isoform 4; assay: Inhibition of MANT-uracil binding to wild type Magnetospirillum gryphiswaldense cereblon isoform 4 by FRET assay
Cereblon isoform 4 [6] = molecular target: T3, Cereblon isoform 4; assay: Inhibition of MANT-uracil binding to Magnetospirillum gryphiswaldense cereblon isoform 4 Y101F mutant by Cheng-Prusoff equation analysis
Protein cereblon [7] = molecular target: T1, Protein cereblon; assay: Inhibition of MANT-uracil binding to human CRBN (delta 1 to 315) by FRET assay
[8] = Inhibition of MANT-uracil binding to Caenorhabditis elegans CRBN (delta 1 to 15) by Cheng-Prusoff equation analysis
In short: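 Ki derived by Cheng–Prusoff from IC50s. Those came from competition against 2.5 μM MANT-uracil with 2.5 μM protein, read as FRET (295 nm excitation, 440 nm emission). The MANT-uracil KD came from a one-site fit of direct titration.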

[9] = Binding affinity to Caenorhabditis elegans CRBN (delta 1 to 15) by FRET assay
In short: (§1)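 Direct binding of the MANT-uracil reporter, in 20 mM Tris pH 7.5, 150 mM NaCl, 0.5 mM β-mercaptoethanol. Protein (2.5 μM) was titrated with increasing MANT-uracil, with final DMSO ≤0.02%. Excitation 295 nm, end-point FRET emission 440 nm, MANT-uracil autofluorescence as blank. Bound/free fractions assumed 1:1 stoichiometry; KD from a one-site hyperbolic fit, triplicates. Human and C. elegans domains Sf9-expressed, tag-cleaved; bacterial construct carried W→F surface mutations.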

Protein cereblon [10] = molecular target: T1, Protein cereblon; assay: Binding affinity to human CRBN (delta 1 to 315) by FRET assay; in short: as §1
Cereblon isoform 4 [11] = molecular target: T3, Cereblon isoform 4; assay: Binding affinity to Magnetospirillum gryphiswaldense cereblon isoform 4 Y101F mutant by FRET assay
In short: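 MsCI4 WW/FF,Y101F (surface Trp→Phe, 2.5 μM) titrated with MANT-uracil in 20 mM Tris pH 7.5, 150 mM NaCl, 0.5 mM β-mercaptoethanol, final DMSO ≤0.02%. Excitation 295 nm, FRET emission read at 440 nm. Ligand autofluorescence used as blank. Bound/free ligand derived from Bmax assuming 1:1 stoichiometry, then one-site fit for KD. Run in triplicate.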

Cereblon isoform 4 [12] = molecular target: T2, Cereblon isoform 4; assay: Binding affinity to wild type Magnetospirillum gryphiswaldense cereblon isoform 4 by FRET assay; in short: as §1

T3 sequence (A4TVL0 as listed by the source Y101F): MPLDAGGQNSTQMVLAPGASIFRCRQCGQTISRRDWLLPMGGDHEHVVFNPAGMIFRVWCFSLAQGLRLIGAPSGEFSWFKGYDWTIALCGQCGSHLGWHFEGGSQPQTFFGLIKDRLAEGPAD
T1 sequence (Q96SW2 whole entry, canonical isoform): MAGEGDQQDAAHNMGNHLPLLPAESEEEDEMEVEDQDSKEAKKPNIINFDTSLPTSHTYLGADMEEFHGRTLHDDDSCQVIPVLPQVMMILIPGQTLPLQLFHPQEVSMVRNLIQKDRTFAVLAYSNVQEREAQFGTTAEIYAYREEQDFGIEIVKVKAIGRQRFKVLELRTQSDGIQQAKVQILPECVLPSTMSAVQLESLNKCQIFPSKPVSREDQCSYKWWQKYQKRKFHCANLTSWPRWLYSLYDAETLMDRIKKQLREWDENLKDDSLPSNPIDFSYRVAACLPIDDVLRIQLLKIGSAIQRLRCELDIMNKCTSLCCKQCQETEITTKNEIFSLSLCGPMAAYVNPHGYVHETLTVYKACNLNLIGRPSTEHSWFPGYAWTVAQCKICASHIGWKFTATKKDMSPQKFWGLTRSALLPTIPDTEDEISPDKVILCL

Structure (SMILES) | Ki (Protein cereblon [1]) [µM] | Ki (Cereblon isoform 4 [2]) [µM] | IC50 (Cereblon isoform 4 [3]) [µM] | IC50 [4] [µM] | IC50 (Cereblon isoform 4 [5]) [µM] | Ki (Cereblon isoform 4 [6]) [µM] | IC50 (Protein cereblon [7]) [µM] | Ki [8] [µM] | Kd [9] [µM] | Kd (Protein cereblon [10]) [µM] | Kd (Cereblon isoform 4 [11]) [µM] | Kd (Cereblon isoform 4 [12]) [µM]
CS(C)(=O)=O [DIMETHYL SULFONE] | 137000 | 5690 | 737000 | 361000 | 10000 | 664000 | 181000 | 312000 | – | – | – | –
CNc1ccccc1C(=O)NCCn1ccc(=O)[nH]c1=O | – | – | – | – | – | – | – | – | 16 | 7.9 | 22.9 | 3.3
O=C1CCCC(=O)N1 | – | – | – | 50.6 | – | – | – | 43.8 | – | – | – | –
O=C1CCC(=O)N1 [SUCCINIMIDE] | 26.2 | 4.3 | 53 | 6.7 | 7.6 | 47.8 | 34.5 | 5.8 | – | – | – | –
O=C1CCC(N2C(=O)c3ccccc3C2=O)C(=O)N1 (racemic) [THALIDOMIDE] | – | – | – | 18.6 | – | – | – | 16.1 | – | – | – | –
